How the values were obtained:
[1] = biological target: T1, Integrin alpha-IIb/beta-3 (Homo sapiens, UniProt P05106+P08514); experiment: Inhibition of [125I]fibrinogen binding to human Fibrinogen Receptor.; format: protein-complex assay
Target sequence in this assay (P05106 27-788 limits assumed): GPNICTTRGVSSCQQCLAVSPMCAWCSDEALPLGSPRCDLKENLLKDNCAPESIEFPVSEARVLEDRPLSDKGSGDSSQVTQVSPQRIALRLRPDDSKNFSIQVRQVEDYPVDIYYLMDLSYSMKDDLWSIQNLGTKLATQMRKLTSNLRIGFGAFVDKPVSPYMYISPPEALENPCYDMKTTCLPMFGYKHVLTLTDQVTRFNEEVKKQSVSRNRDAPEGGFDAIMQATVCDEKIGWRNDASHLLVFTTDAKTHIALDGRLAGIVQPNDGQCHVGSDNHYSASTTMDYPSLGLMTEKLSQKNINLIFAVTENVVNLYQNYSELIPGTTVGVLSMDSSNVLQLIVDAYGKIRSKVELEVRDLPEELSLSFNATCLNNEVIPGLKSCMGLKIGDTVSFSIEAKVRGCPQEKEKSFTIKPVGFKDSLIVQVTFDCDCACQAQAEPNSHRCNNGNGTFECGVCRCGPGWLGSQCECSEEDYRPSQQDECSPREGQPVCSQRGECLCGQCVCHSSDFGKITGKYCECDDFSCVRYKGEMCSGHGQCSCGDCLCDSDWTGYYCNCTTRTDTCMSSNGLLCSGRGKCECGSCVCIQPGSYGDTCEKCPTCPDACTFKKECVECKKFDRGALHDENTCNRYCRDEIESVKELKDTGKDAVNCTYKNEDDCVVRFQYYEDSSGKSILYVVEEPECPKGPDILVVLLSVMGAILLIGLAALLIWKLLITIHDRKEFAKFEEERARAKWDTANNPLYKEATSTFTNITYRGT
Target sequence in this assay (P08514 32-887 limits assumed): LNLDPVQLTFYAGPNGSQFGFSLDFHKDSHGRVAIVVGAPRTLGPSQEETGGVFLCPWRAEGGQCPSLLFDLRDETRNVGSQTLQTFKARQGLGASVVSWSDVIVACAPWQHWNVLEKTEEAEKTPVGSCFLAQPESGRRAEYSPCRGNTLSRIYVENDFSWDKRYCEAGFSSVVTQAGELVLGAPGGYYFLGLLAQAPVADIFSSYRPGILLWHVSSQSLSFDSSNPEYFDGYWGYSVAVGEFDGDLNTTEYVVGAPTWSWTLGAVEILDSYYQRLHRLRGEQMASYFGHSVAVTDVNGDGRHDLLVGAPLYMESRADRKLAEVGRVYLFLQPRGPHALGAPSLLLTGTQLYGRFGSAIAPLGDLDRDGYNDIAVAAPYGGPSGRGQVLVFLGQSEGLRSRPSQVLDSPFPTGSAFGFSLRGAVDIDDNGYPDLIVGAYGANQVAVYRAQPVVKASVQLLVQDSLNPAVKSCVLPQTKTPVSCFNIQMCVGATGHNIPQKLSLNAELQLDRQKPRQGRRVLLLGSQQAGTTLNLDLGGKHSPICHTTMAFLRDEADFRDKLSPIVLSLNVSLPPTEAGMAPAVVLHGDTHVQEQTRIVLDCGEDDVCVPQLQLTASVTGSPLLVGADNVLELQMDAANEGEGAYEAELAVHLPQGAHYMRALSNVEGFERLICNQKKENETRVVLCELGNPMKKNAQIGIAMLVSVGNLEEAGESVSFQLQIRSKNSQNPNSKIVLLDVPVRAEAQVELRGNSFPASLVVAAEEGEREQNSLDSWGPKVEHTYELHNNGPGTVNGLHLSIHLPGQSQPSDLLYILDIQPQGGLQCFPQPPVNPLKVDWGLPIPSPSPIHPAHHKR
Target sequence in this assay (P08514 891-1039 limits assumed): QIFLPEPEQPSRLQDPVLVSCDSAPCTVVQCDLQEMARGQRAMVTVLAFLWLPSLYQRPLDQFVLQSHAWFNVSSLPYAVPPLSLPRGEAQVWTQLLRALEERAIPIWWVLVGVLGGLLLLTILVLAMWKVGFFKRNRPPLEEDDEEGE

[2] = In vitro inhibition of thrombin-induced platelet aggregation.; format: functional; conditions: Homo sapiens
[3] = biological target: T1, Integrin alpha-IIb/beta-3; experiment: Inhibition of [125I]fibrinogen binding to human Fibrinogen Receptor at 50 uM; format: protein-complex assay
Method in brief: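 Human PRP with aspirin (50 μM, 37 °C, 20 min), pH 6.5, PGE1 0.9 μM; platelets gel-filtered, 1×10^8 per tube, thrombin-activated 2 min at room temperature, then hirudin. Compound plus [125I]fibrinogen (0.1 μM final) 10 min room temperature; platelets spun through silicone oil and pellet counted. Nonspecific binding with 4 mg/mL unlabeled fibrinogen; triplicates; % inhibition of specific binding vs fibrinogen alone.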

[4] = biological target: T1, Integrin alpha-IIb/beta-3; experiment: Inhibition of thrombin-induced platelet aggregation at 50 uM; format: functional

| SMILES | IC50 [1] [µM] | IC50 [2] [µM] | inhibition [3] [%] | inhibition [4] [%] |
| --- | --- | --- | --- | --- |
| O=C(NCCCN1CCCCC1)c1cnn(-c2nc(-c3cccc(C(F)(F)F)c3)cs2)c1C(F)(F)F | 30 | 10.9 | – | – |
| CCN(CC)CCCNC(=O)c1cnn(-c2nc(-c3ccc(C)cc3)cs2)c1C(F)(F)F | 70 | 8.2 | – | – |
| CCN(CC)CCCNC(=O)c1cnn(-c2nc(-c3cccc(C)c3)cs2)c1C(F)(F)F | 50 | 25 | – | – |
| N=C(N)NCCC[C@H](N)C(=O)NCC(=O)N[C@@H](CC(=O)O)C(=O)N[C@@H](CO)C(=O)O | – | 30 | – | – |
| CCN(CC)CCCNC(=O)c1cnn(-c2nc(-c3ccc(OC)cc3)cs2)c1C(F)(F)F | – | 12.5 | 57 | – |
| CCN(CC)CCCNC(=O)c1cnn(-c2nc(-c3ccccc3)cs2)c1C(F)(F)F | 50 | 30 | – | – |
| CCN(CC)CCCNC(=O)c1cnn(-c2nc(-c3cccc(C(F)(F)F)c3)c(C(=O)O)s2)c1C(F)(F)F | – | – | – | 30 |
| CC(=O)Oc1ccccc1C(=O)O [ASPIRIN] | – | > 100 | – | – |
| CCN(CC)CCCNC(=O)c1cnn(-c2nc(-c3cccc(C(F)(F)F)c3)c(Br)s2)c1C(F)(F)F | 1.3 | 2.7 | – | – |
| O=C(NCCCNC1CCCCC1)c1cnn(-c2nc(-c3cccc(C(F)(F)F)c3)cs2)c1C(F)(F)F | 25 | 6.1 | – | – |
| COc1ccc(CCNC(=O)C(CC(=O)O)NC(=O)CCCCCCCN=C(N)N)cc1 (centres undefined) | 9 | 7.9 | – | – |
| CCN(CC)CCCCCCCNC(=O)c1cnn(-c2nc(-c3cccc(C(F)(F)F)c3)cs2)c1C(F)(F)F | – | – | 0 | 35 |
| CCN(CC)CCCNC(=O)c1cnn(-c2nc(-c3ccc(C(F)(F)F)cc3)cs2)c1C(F)(F)F | 40 | 9.1 | – | – |
| O=C(NCCCNc1ccccc1)c1cnn(-c2nc(-c3cccc(C(F)(F)F)c3)cs2)c1C(F)(F)F | – | – | 0 | 18 |
| N=C(N)NCCCNC(=O)c1cnn(-c2nc(-c3cccc(C(F)(F)F)c3)cs2)c1C(F)(F)F | 17.5 | 11.8 | – | – |
| CCN(CC)CCCNC(=O)c1cnn(-c2nc(-c3ccc(Cl)cc3)cs2)c1C(F)(F)F | 45 | 6.8 | – | – |

Continued, values first:

| IC50 [1] [µM] | IC50 [2] [µM] | inhibition [3] [%] | inhibition [4] [%] | SMILES |
| --- | --- | --- | --- | --- |
| 12.3 | 14 | – | – | NCCCNC(=O)c1cnn(-c2nc(-c3cccc(C(F)(F)F)c3)cs2)c1C(F)(F)F |
| 23 | 13 | – | – | N=C(N)CCCNC(=O)c1cnn(-c2nc(-c3cccc(C(F)(F)F)c3)cs2)c1C(F)(F)F |
| 18.3 | 4.8 | – | – | NCCCCNC(=O)c1cnn(-c2nc(-c3cccc(C(F)(F)F)c3)cs2)c1C(F)(F)F |
| – | – | 0 | 0 | O=C(NCCCN1CCCC1=O)c1cnn(-c2nc(-c3cccc(C(F)(F)F)c3)cs2)c1C(F)(F)F |
| 10 | 14.3 | – | – | CCCNCCCNC(=O)c1cnn(-c2nc(-c3cccc(C(F)(F)F)c3)cs2)c1C(F)(F)F |
| 15.6 | 13.7 | – | – | CN(C)/C=N/CCCNC(=O)c1cnn(-c2nc(-c3cccc(C(F)(F)F)c3)cs2)c1C(F)(F)F |
| – | 11.5 | 61 | – | NCCCCCNC(=O)c1cnn(-c2nc(-c3cccc(C(F)(F)F)c3)cs2)c1C(F)(F)F |
| 11.2 | 6.7 | – | – | CC(C)NCCCNC(=O)c1cnn(-c2nc(-c3cccc(C(F)(F)F)c3)cs2)c1C(F)(F)F |
| – | – | 44 | – | NCCNC(=O)c1cnn(-c2nc(-c3cccc(C(F)(F)F)c3)cs2)c1C(F)(F)F |
| – | – | 0 | 33 | O=C(NCCCn1ccnc1)c1cnn(-c2nc(-c3cccc(C(F)(F)F)c3)cs2)c1C(F)(F)F |
| 4.1 | – | – | – | CCN(CC)CCCNC(=O)c1cnn(-c2nc(-c3cccc(C(F)(F)F)c3)cs2)c1C(F)(F)F |

From ChEMBL document CHEMBL1128342, “Novel thiazole-based heterocycles as selective inhibitors of fibrinogen-mediated platelet aggregation” (J Med Chem, 1995)
